{"data": "Measurements pooled from the literature", "CDK4 with cyclin D3": "Cyclin-dependent kinase 4, with cyclin D3 (CDK4, Homo sapiens, UniProt P11802)", "CDK4 with cyclin D1": "Cyclin-dependent kinase 4, with cyclin D1 (CDK4, Homo sapiens, UniProt P11802)", "CDK4": "Cyclin-dependent kinase 4 (CDK4, Homo sapiens, UniProt P11802)"}
{"Structure (SMILES)": "O=c1[nH]c2ccccc2n1C1CCN(Cc2ccc(-c3[nH]c4cc5ncnc5cc4nc3-c3ccccc3)cc2)CC1", "target": "CDK4 with cyclin D3", "assay": "cell-free assay", "setting": "0.5 µM", "measurement": "remaining signal", "value": "99.7%"}
{"Structure (SMILES)": "Nc1ncc(-c2nc(N3CCOCC3)nc(N3CCOCC3)n2)c(C(F)F)n1", "target": "CDK4 with cyclin D3", "assay": "binding, competition with immobilised ligand", "setting": "10 µM", "measurement": "remaining binding", "value": "87%"}
{"Structure (SMILES)": "Cn1cncc1[C@](O)(COc1ccc(C#N)cc1-c1ccc(OC(F)(F)F)cc1)c1ccc(C#N)cc1", "target": "CDK4 with cyclin D1", "assay": "cell-free assay, competition with immobilised ligand", "setting": "1 µM", "measurement": "remaining binding", "value": "100%"}
{"Structure (SMILES)": "CC(C)(C)c1cc(C=C(C#N)C#N)cc(Br)c1O", "target": "CDK4 with cyclin D1", "assay": "enzyme activity, inhibitor", "setting": "0.5 µM", "measurement": "remaining activity", "value": "115%"}
{"Structure (SMILES)": "CCOC(=O)[C@H]1Cc2c(cc([N+](=O)[O-])cc2[N+](=O)[O-])[C@H](O)[C@]12C(=O)Nc1ccc([N+](=O)[O-])cc12", "target": "CDK4", "assay": "cell-free assay, inhibitor, TR-FRET", "setting": "1 µM", "measurement": "inhibition", "value": "37.9%"}
{"Structure (SMILES)": "N#CC1(c2ccccn2)CCN(Cc2cc(C(=O)O)c(=O)n3ccccc23)CC1", "target": "CDK4 with cyclin D3", "assay": "cell-free assay, competition with immobilised ligand", "setting": "1 µM", "measurement": "remaining binding", "value": "82%"}
{"Structure (SMILES)": "CCOC(=O)[C@H]1Cc2c(cc([N+](=O)[O-])cc2[N+](=O)[O-])[C@H](O)[C@]12C(=O)Nc1cccc(Br)c12", "target": "CDK4", "assay": "cell-free assay, inhibitor, TR-FRET", "setting": "1 µM", "measurement": "inhibition", "value": "29.4%"}
{"Structure (SMILES)": "Cc1nn(C)cc1-c1nc2c(N3CCN(Cc4ccc(Cl)cc4)CC3)c(Cl)cnc2[nH]1", "target": "CDK4 with cyclin D3", "assay": "binding, competition with immobilised ligand", "setting": "1 µM", "measurement": "remaining binding", "value": "74%"}
